In ChEMBL document CHEMBL1165965, “Synthesis and structure-activity relationships of 1,2,3,4-tetrahydropyrido[2,3-b]pyrazines as potent and selective inhibitors of the anaplastic lymphoma kinase” (Bioorg Med Chem, 2010) one finds inhibition data, which are given here for ten compounds.

Experiment [1] concerns the target Mitogen-activated protein kinase kinase kinase 4 (Homo sapiens) (UniProt Q9Y6R4). Put plainly: Inhibition of MAP3K4 at 1 uM.
The target of experiment [2] is Hepatocyte growth factor receptor (Homo sapiens) (UniProt P08581). The experiment is described as follows: Inhibition of MET at 1 uM. Summed up:
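Single-concentration screen on the Ambit KINOMEscan platform, run against a panel of 250–400 kinases. Per-kinase inhibition was also summarized as S(90), the fraction of kinases inhibited by more than 90%.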

Experiment [3] concerns the target Platelet-derived growth factor receptor beta (Homo sapiens) (UniProt P09619). The experiment is described as follows: Inhibition of PDGFRB at 1 uM.
Experiment [4] has as its target Ribosomal protein S6 kinase alpha-1 (Homo sapiens) (UniProt Q15418). The experiment is described as follows: Inhibition of RPS6KA1 C-terminal domain2 at 1 uM.
The target in experiment [5] is Ribosomal protein S6 kinase alpha-5 (Homo sapiens) (UniProt O75582). Put plainly: Inhibition of RPS6KA5 N-terminal domain1 at 1 uM.
In experiment [6] the target is Ribosomal protein S6 kinase alpha-6 (Homo sapiens) (UniProt Q9UK32). The experiment is described as follows: Inhibition of RPS6KA6 C-terminal domain2 at 1 uM.
In experiment [7] the target is Tyrosine-protein kinase SYK (Homo sapiens) (UniProt P43405). Put plainly: Inhibition of SYK at 1 uM.
Experiment [8] deals with Serine/threonine-protein kinase 25 (Homo sapiens) (UniProt O00506). Put plainly: Inhibition of YSK1 at 1 uM.
Sequence of Serine/threonine-protein kinase 25 (Homo sapiens) (O00506 whole entry, looked up): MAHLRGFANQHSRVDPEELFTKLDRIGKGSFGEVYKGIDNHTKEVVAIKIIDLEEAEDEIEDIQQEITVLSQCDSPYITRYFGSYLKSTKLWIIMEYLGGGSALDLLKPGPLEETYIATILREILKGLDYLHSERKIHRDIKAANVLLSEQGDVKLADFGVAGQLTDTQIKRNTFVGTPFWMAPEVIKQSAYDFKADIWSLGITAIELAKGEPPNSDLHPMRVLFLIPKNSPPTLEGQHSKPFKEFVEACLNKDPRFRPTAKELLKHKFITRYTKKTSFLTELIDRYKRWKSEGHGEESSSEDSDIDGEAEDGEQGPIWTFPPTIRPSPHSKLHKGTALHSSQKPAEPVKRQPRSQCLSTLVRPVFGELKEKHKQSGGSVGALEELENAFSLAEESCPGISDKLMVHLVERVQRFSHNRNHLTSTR
The target of experiment [9] is T1, Cyclin-dependent kinase 11A (Homo sapiens) (UniProt Q9UQ88).
T1 sequence (whole entry): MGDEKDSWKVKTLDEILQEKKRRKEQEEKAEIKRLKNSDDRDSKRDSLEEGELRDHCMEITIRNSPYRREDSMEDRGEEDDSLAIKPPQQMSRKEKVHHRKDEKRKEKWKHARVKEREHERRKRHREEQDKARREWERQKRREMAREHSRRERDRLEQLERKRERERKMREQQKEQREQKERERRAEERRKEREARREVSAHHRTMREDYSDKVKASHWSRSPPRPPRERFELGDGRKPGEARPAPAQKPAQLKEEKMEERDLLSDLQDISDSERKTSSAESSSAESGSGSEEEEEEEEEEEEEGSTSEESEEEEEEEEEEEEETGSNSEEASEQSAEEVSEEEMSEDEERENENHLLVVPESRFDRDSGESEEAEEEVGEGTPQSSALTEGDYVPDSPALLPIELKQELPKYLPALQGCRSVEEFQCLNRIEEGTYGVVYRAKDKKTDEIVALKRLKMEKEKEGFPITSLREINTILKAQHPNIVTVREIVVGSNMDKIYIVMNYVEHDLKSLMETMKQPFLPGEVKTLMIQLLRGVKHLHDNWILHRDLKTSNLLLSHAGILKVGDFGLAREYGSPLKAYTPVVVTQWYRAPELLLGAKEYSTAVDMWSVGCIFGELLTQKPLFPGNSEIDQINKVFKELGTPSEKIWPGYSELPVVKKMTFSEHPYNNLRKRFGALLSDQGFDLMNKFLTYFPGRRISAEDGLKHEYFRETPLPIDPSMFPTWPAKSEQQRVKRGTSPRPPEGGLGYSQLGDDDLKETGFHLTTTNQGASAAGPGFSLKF
Put plainly: Inhibition of CDC2L2 at 1 uM.

Experiment [10] deals with T2, Ephrin type-B receptor 6 (Homo sapiens) (UniProt O15197).
T2 sequence (whole entry): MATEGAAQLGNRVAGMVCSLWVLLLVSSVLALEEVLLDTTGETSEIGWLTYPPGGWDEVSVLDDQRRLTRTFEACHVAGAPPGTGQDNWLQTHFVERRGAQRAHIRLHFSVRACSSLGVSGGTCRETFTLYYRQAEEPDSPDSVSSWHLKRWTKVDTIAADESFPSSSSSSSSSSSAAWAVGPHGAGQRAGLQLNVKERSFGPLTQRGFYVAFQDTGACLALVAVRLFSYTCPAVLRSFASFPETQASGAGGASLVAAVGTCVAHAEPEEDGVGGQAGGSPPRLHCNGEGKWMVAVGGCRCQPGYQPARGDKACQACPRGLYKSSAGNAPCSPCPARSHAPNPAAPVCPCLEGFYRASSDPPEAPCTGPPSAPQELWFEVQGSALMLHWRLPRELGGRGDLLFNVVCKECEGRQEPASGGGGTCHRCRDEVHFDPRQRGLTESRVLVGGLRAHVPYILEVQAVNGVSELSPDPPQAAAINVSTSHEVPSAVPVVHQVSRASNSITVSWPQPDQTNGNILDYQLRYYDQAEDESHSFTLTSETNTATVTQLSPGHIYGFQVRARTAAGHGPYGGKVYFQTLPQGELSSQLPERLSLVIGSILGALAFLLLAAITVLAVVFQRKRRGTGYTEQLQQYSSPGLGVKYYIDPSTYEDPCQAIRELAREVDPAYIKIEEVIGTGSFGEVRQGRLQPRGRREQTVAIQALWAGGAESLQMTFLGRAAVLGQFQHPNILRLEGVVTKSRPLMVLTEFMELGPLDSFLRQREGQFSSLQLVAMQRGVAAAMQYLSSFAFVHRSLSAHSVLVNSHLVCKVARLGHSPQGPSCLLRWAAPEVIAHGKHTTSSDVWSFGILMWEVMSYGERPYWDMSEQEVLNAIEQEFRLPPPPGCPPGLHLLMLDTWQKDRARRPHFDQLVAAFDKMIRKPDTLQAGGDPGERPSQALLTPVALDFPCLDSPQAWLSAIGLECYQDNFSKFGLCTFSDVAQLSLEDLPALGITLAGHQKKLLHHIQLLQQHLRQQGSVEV
Put plainly: Inhibition of EPHB6 at 1 uM.

Experiment [11] addresses Serine/threonine-protein kinase/endoribonuclease IRE1 (Homo sapiens) (UniProt O75460). The experiment is described as follows: Inhibition of ERN1 at 1 uM.

Each structure is given as a SMILES string. Bounds are passed on as bounds.

Sequence of Ribosomal protein S6 kinase alpha-1 (Homo sapiens) (Q15418 whole entry, the tested form may be a part): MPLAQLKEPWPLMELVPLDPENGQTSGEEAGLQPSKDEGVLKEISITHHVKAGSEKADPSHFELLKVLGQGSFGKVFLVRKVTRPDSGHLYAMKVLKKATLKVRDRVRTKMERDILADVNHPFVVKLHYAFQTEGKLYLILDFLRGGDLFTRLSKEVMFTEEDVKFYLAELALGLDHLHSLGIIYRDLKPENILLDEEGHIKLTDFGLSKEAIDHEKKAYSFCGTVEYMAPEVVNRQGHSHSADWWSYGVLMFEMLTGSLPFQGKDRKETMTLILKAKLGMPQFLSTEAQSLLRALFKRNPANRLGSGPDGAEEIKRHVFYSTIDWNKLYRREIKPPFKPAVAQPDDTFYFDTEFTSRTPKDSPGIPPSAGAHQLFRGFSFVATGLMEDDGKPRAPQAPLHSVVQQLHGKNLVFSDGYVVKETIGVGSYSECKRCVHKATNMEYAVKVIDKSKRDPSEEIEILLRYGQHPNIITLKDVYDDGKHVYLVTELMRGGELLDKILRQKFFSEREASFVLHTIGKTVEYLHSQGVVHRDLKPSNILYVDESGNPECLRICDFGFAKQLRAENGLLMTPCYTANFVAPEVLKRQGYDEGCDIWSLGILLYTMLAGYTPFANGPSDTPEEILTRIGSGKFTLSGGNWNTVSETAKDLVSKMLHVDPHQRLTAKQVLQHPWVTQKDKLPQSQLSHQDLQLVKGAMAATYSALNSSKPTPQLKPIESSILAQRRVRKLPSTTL
Sequence of Platelet-derived growth factor receptor beta (Homo sapiens) (P09619 whole entry, the tested form may be a part): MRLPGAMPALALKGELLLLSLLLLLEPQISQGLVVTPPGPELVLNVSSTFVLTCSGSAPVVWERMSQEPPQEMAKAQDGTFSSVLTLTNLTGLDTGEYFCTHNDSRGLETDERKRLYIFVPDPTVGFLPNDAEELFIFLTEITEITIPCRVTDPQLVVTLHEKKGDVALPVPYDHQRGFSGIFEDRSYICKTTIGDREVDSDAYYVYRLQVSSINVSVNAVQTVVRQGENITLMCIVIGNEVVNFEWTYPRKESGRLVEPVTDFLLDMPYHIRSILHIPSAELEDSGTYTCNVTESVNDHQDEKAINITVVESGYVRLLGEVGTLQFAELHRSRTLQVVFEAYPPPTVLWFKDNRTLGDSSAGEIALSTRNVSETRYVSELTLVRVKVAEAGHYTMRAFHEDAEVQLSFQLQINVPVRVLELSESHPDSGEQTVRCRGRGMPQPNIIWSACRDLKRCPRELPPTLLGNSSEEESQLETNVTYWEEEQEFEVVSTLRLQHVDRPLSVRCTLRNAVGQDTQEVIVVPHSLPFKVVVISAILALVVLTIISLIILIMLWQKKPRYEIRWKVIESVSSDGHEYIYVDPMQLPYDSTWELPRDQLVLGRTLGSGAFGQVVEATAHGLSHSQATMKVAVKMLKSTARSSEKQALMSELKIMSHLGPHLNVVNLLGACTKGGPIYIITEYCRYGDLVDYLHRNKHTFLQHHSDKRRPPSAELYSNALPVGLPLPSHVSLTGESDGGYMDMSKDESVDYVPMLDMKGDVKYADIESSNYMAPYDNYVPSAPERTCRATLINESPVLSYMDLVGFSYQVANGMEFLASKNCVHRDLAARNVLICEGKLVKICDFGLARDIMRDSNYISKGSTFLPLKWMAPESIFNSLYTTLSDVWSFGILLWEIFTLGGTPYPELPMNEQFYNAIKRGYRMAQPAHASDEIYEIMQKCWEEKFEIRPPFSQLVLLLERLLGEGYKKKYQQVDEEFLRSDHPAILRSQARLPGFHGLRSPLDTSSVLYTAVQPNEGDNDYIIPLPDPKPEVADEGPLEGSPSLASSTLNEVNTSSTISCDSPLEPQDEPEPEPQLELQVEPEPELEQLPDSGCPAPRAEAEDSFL
Sequence of Mitogen-activated protein kinase kinase kinase 4 (Homo sapiens) (Q9Y6R4 whole entry): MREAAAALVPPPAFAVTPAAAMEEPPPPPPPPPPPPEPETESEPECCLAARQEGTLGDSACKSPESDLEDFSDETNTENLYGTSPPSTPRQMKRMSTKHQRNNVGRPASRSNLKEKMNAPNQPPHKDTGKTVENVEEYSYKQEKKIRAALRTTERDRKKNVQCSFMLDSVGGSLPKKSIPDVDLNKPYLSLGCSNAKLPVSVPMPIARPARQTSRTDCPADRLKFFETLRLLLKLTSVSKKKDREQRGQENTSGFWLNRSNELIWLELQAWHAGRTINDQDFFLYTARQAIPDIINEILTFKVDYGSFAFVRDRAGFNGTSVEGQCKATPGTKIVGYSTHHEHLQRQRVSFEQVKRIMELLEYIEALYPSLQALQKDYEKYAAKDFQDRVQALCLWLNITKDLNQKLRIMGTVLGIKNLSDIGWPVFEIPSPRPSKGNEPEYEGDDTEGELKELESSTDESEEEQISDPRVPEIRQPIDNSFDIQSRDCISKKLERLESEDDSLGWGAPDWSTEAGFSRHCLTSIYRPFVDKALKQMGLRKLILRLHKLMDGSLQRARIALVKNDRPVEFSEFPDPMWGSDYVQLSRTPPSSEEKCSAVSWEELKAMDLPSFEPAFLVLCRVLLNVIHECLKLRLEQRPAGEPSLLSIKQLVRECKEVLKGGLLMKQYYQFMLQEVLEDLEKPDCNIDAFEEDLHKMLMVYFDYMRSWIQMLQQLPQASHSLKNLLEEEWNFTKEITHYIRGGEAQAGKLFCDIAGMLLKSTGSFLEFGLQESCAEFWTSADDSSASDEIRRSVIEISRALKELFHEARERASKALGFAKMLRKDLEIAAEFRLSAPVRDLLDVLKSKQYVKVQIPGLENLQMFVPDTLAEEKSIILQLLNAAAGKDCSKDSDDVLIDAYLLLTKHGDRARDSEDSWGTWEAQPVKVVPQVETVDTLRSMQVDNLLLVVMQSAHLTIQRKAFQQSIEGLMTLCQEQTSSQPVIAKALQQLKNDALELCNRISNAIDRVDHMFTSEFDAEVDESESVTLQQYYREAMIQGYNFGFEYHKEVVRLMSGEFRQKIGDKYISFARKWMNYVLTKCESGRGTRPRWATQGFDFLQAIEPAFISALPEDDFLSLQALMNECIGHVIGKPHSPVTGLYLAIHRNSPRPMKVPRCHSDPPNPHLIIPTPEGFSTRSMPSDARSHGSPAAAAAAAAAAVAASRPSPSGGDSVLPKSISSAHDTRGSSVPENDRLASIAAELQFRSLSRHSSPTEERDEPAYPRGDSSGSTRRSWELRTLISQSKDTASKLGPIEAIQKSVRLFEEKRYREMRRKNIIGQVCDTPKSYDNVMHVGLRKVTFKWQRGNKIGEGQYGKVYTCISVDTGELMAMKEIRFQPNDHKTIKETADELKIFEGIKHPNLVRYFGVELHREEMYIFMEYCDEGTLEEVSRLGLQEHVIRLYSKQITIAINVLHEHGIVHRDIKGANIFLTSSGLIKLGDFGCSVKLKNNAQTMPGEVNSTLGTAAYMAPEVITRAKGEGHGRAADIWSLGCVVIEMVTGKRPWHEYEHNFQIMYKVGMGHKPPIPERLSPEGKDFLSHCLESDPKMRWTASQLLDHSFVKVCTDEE
Sequence of Serine/threonine-protein kinase/endoribonuclease IRE1 (Homo sapiens) (O75460 19-977 limits assumed): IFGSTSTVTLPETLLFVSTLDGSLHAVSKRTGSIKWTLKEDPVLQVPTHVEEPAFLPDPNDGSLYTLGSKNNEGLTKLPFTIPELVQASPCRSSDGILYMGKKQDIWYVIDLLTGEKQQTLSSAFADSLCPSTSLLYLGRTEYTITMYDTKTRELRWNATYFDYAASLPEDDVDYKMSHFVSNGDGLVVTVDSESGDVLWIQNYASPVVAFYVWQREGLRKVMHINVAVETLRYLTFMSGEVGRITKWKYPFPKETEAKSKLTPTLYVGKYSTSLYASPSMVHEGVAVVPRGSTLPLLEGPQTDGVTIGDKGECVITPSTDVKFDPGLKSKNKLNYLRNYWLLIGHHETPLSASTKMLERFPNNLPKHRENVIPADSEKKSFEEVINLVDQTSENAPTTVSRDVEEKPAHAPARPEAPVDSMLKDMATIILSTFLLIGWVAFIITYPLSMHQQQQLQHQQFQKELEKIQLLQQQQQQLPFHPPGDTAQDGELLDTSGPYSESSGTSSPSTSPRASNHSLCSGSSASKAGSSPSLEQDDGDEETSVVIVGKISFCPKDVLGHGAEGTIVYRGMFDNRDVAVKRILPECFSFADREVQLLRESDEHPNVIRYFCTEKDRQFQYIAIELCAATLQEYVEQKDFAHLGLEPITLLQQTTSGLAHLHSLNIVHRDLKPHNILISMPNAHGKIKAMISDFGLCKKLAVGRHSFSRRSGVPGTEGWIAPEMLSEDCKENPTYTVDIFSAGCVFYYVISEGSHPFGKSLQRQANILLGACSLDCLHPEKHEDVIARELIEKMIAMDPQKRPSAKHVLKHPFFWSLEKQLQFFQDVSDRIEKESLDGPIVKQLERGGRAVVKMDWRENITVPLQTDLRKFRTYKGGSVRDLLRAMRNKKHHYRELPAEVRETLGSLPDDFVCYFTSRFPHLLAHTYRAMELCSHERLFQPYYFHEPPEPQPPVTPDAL

As to `FC(F)(F)c1ccc(Cl)cc1CN1CCNc2ncc(-c3ccnc(N4CCNCC4)c3)cc21`, the inhibition (usually the relative decrease from the control value, in per cent) in experiment [1] is less than 50%; in experiment [2], 94%; in experiment [3] it was 92%; in experiment [4], less than 50%; in [5], less than 50%; in experiment [6] it was less than 50%. In addition, the inhibition in experiment [7] was less than 50%; in experiment [8] it was less than 50%; in experiment [9], less than 50%; in experiment [10] it was 97%; in [11] it was less than 50%.

With `CN1CCN(c2ccc(-c3cnc4c(c3)N(Cc3cc(F)ccc3F)CCN4)cn2)CC1`, the inhibition in [1], in experiment [2], in experiment [3], in [4], in [5] and in [6] was less than 50% in each case. Moreover, the inhibition was less than 50% in experiment [7]; less than 50% in [8]; less than 50% in experiment [9]; 68% in [10]; less than 50% in experiment [11].

For the compound `CN1CCN(c2ccc(-c3cnc4c(c3)N(Cc3cc(Cl)ccc3Cl)CCN4)cn2)CC1`, the inhibition in experiment [1] is less than 50%; in [2], 67%; in experiment [3], less than 50%; in experiment [4], less than 50%; in experiment [5], less than 50%; in [6] it was less than 50%. Also, the inhibition is less than 50% in [7]; less than 50% in [8]; less than 50% in [9]; 76% in [10]; less than 50% in [11].

With `O=C(O)c1ccc(-c2cnc3c(c2)N(Cc2cc(Cl)ccc2C(F)(F)F)CCN3)cc1`, the inhibition in experiment [1], in experiment [2], in experiment [3], in experiment [4], in experiment [5] and in experiment [6] was less than 50% each time. Besides, in [7], the inhibition is less than 50%.

Regarding `CN1CCN(c2ccc(-c3cnc4c(c3)N(Cc3cc(Cl)ccc3C(F)(F)F)CCN4)cn2)CC1`, the inhibition in experiment [1] was less than 50%; in experiment [2] it was 82%; in [3] it was less than 50%; in [4], less than 50%; in [5] it was less than 50%; in experiment [6], less than 50%. Also, the inhibition in experiment [7] is less than 50%; in experiment [8] it was less than 50%; in experiment [9], less than 50%; in [10], 89%; in [11], less than 50%.

On to `COC1CCN(C(=O)c2ccc(-c3cnc4c(c3)N(Cc3cc(Cl)ccc3C(F)(F)F)CCN4)cc2)CC1`, for which the inhibition in experiment [2] is 76.6%; in experiment [3], less than 50%; in [4] it was less than 50%; in experiment [5], less than 50%; in [6], less than 50%; in experiment [7] it was less than 50%.

With `O=C(c1ccc(-c2cnc3c(c2)N(Cc2cc(Cl)ccc2C(F)(F)F)CCN3)cc1)N1CCC(N2CCCC2)CC1`, the inhibition is less than 50% in experiment [1]; 90.3% in [2]; 76.4% in experiment [3]; less than 50% in experiment [4]; less than 50% in [5]; less than 50% in experiment [6]. In experiment [7], the inhibition is less than 50%.

With `CN1CCN(c2ccc(-c3cnc4c(c3)N(Cc3c(F)ccc(F)c3Cl)CCN4)cn2)CC1`, the inhibition in [1] is less than 50%; in experiment [2], 94%; in [3], less than 50%; in [4], less than 50%; in experiment [5], less than 50%; in experiment [6] it was less than 50%. For the same compound, the inhibition was less than 50% in [7]; less than 50% in experiment [8]; less than 50% in experiment [9]; 95% in experiment [10]; less than 50% in experiment [11].

Take `O=C(c1ccc(-c2cnc3c(c2)N(Cc2cc(Cl)ccc2C(F)(F)F)CCN3)cc1)N1CCCCC1`: the inhibition is less than 50% in [1]; 66% in experiment [2]; less than 50% in [3]; less than 50% in [4]; less than 50% in experiment [5]; less than 50% in [6]. For the same compound, the inhibition in experiment [7] was less than 50%.

As for `CC(=O)N1CCN(c2cc(-c3cnc4c(c3)N(Cc3cc(Cl)ccc3C(F)(F)F)CCN4)ccn2)CC1`, the inhibition in experiment [1] is less than 50%; in [2] it was 86%; in experiment [3], less than 50%; in experiment [4], less than 50%; in [5] it was less than 50%; in [6], less than 50%. The inhibition in experiment [7] was less than 50%; in experiment [8], less than 50%; in experiment [9], less than 50%; in experiment [10], 92%; in experiment [11], less than 50%.
